What is called inhibition is the change of the read-out against control, counted positive when it falls.

Out of some 370,000 compounds screened, about 2,000 (0.54%) were called active. The list comes from a sample in which actives are over-represented; it also holds similar structures and randomly drawn compounds. A number with no mark means an inactive call.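 The calls were made as follows: active = inhibition exceeding the mean over every tested compound plus 3 SD (cut at about 30% in these data); inactive = the rest.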

The assay deals with (Lyso)-N-acylphosphatidylethanolamine lipase (Mus musculus) (UniProt Q8VD66). Kind of assay: mouse ABHD4 hydrolase activity blockers – biochemical, fluorescence polarization, primary screen (AID 720543).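 Also: 0% = plate median of compound wells and 100% = S159A mutant with DMSO.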 The settings on record: purified mABHD4, FP-Rh probe fluorescence polarization; at 8.92 µM; stronger effect = higher value. In short, it runs like this: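 system = mouse ABHD4 enzyme, wild type | medium = HEPES pH 7.0, NaCl, Pluronic buffer | also added = FP-Rh probe | incubation = Enzyme–compound pre-incubation 45 min, then probe 60 min, both 25 °C | technique = fluorescence polarization, excitation 525 nm, emission 598 nm, BODIPY TMR filters | controls = S159A mutant high control, sample median low control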
(Lyso)-N-acylphosphatidylethanolamine lipase (Mus musculus), sequence (Q8VD66 whole entry, looked up): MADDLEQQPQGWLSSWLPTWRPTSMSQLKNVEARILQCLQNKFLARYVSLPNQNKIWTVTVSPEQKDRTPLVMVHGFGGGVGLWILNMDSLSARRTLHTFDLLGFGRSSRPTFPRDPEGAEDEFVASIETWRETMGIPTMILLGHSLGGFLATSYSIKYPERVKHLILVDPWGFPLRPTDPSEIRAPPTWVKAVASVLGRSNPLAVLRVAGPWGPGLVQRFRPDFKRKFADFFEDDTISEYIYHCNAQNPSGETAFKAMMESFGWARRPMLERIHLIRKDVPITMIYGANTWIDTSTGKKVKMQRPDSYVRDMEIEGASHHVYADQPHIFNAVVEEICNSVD
Background: Polarisation of emitted light reports the rotation of a fluorescent probe.
As for `O=c1[nH]n(-c2ccc([N+](=O)[O-])cc2)c(=O)c2ccccc12`, the inhibition is 59.3% (active). Consider `Cc1cc(C(=O)COc2ccccc2[N+](=O)[O-])c(C)n1-c1cccc(S(=O)(=O)N2CCOCC2)c1`, for which the inhibition is -5.94%. The value for `CC1CN(C(=O)c2cccc(NS(=O)(=O)c3ccc(Br)cc3)c2)CC(C)O1` (stereo not given) was 3.29%; that for `O=C(NC(=S)Nc1ccc(Cl)c(C(=O)O)c1)c1cncc(Br)c1` was -0.66%; that for `COc1ccc(C)cc1NC(=O)c1[nH]c(C)c(C(C)=O)c1C` was -2.22%. The same measure for `CN(CCO)c1cccc2c1S(=O)(=O)N(Cc1cn(Cc3ccc(C(F)(F)F)cc3)nn1)Cc1ccccc1O2`: 1.41%.

As to `Nc1ccc(Nc2ccccc2)cc1`, the inhibition was 46.5% (active). The value for `CCOC(=O)C[C@H]1c2ccc(C(F)(F)F)cc2S(=O)(=O)N1c1ccccc1` was -6.24%.

Consider `O=C(N1CCOCC1)N1CC[C@H]2[C@H](CCCN2Cc2ccc(F)cc2)C1`, for which the inhibition was 4.72%. The value for `COc1cc(C(=O)Nn2c(O)c(C3=c4ccccc4=NC3=O)sc2=S)ccc1O` was 57.7% (active). The value for `O=C(CN1CCCCCC1)N1c2ccccc2Sc2ccc(C(F)(F)F)cc21` was -5.91%; that for `[O-][n+]1ccc(OCc2ccccc2)cc1` was 1.3%. Regarding `Clc1ccc2nc(CSc3ccccc3)cn2c1`, the inhibition was 0.19%. The same measure for `O=C(c1cccnc1)N(c1cc2sc(=O)oc2c2ccccc12)S(=O)(=O)c1ccccc1`: 61.7% (active); for `c1ccc(CNCc2ccc(CNCc3ccccc3)cc2)cc1`: 5.37%; for `Cc1ccccc1CS(=O)(=O)Cc1ccc(C(=O)Nc2ccc(Cl)cc2)o1`: 1.54%. The value for `Oc1ccc(N2CCN(C(=S)NCc3ccccc3)CC2)cc1` was 14.8%; that for `CCCCCCN1CCS(=O)(=O)N(Cc2ccc(C(F)(F)F)cc2)C(C(=O)OC)C1` (stereo not given) was -4.07%. The value for `CN(C)CC(=O)N[C@@H]1C[C@@H]2O[C@H](CO)CC[C@@H]2O[C@@H]1CCc1ccc(C#Cc2ccccc2)cc1` was 3.38%; that for `Cc1ccc(S(=O)(=O)N(C)C)cc1NC(=O)c1n[nH]c(=O)c2ccccc12` was -9.11%; that for `c1ccc2sc(NN=C3CCCC3)nc2c1` was 37.2% (active). As to `O=[N+]([O-])c1cc(S(=O)(=O)Nc2cccc(Cl)c2)ccc1N=Nc1c(O)[nH]c2ccccc12`, the inhibition is 7.74%. The same measure for `COC(=O)[C@H](C(C)C)N(CCc1cn(Cc2ccccc2)nn1)S(=O)(=O)c1ccc(F)cc1Br`: -6.45%; for `Cc1cc(C)nc(NC(=S)N2CCN(c3ccc(C(F)(F)F)cn3)CC2)c1`: 8.35%. The value for `Cc1cc(C(=O)N/N=C/c2ccc(O)c([N+](=O)[O-])c2)c(C)n1-c1ccc(F)cc1` was 37.5% (active); that for `Cc1nnsc1C(=O)N/N=C/c1cccc(C(F)(F)F)c1` was 3.14%. The value for `CC1CCCN(S(=O)(=O)c2ccc(-c3ccc(=O)[nH]n3)o2)C1` (stereo not given) was -2.46%; that for `Cc1noc(C)c1C(=O)N(CC(=O)NC1CCCC1)Cc1ccccc1F` was 8.87%; that for `O=C(OCc1ccccc1)N1CCC2CC1c1cc(N3CCN(S(=O)(=O)c4cc(Cl)cc(Cl)c4)CC3)ccc12` (stereo not given) was 2.29%.

`CCC1(CC)NC(=O)N(CC(=O)OCC(=O)Nc2ccc(C(F)(F)F)cc2)C1=O`: the inhibition was -3.48%. The same measure for `Cc1ccccc1OCC(=O)NCC(=O)OCC(=O)c1ccc2ccccc2c1`: 3.01%; for `CCN(C(=O)Nc1cccc2ccccc12)c1ccccc1`: 18.5%; for `Cc1ccc(C)c(NC(=O)CCS(=O)(=O)c2ccccc2)c1`: -4.18%. For `Cc1nc2ccc(C(=O)N3CCN(C(=O)C(C)(C)C)CC3)cc2n1C1CCCC1`, the inhibition is -2.14%. The value for `Cc1ccc(S(=O)(=O)N(C)C)cc1NC(=O)COC(=O)C1COc2ccccc2O1` (stereo not given) was -2.17%; that for `Cc1cc(C)c(S(=O)(=O)NN=C2c3ccccc3[C@H]3Cc4csc[n+]4[C@@H]23)c(C)c1` was 33.3% (active); that for `O=C(CSc1nc2c(c(=O)[nH]1)CCCC2)N1CCCCC1` was 0.85%. In the case of `COc1ccc2c(C(C)c3ccc(N)cc3)cn(C)c2c1` (stereo not given), the inhibition is -3.15%. The value for `FC(F)(F)c1cccc(NC(=S)OC2CCC23CCC(c2ccccc2)CC3)c1` (stereo not given) was -21.8%.

As for `CC1CN(Cc2nc3c(c(=O)n(C)c(=O)n3C)n2Cc2cccc(Cl)c2)CC(C)O1` (stereo not given), the inhibition was 4.39%. With `O=c1ccc2c(-c3ccccc3S(=O)(=O)O)c3ccc(O)c(O)c3oc-2c1O`, the inhibition is 34% (active).

In the case of `COc1cccc2c(C)c(C(=O)O)[nH]c12`, the inhibition is 35.9% (active).

With `O=C(N[C@@H]1C/C=C\C[C@@H](CC(=O)N(CCO)Cc2ccccc2)C(=O)N[C@H](Cc2ccccc2)COC1=O)OCC1c2ccccc2-c2ccccc21`, the inhibition was 7.4%.

In the case of `Cc1cc(C)c2nc3nc(C)cc(C)c3c(N)c2c1`, the inhibition was -1.05%.

For `O=C(COC(=O)c1ccc(O)cc1O)c1ccc2c(c1)OCCO2`, the inhibition is 36.5% (active). The same measure for `COc1ccnc(C(=O)N2CCC(Oc3cccnc3)CC2)c1`: 3.41%. The value for `COc1ccc(-n2c(COc3ccccc3)nnc2SCC(=O)Nc2ccc3c(c2)OCO3)cc1` was -9.7%; that for `O=C(O)C1C2CC2CN1C(=O)c1ccc(Cl)cc1Cl` (stereo not given) was 0.74%. The value for `CC(=O)O[C@@]1(C(C)=O)CCC2[C@H]3C=C(C)C4=CC(=O)CC[C@@]4(C)C3CC[C@]21C` (stereo not given in full) was 5.34%. Consider `COc1ccc(C(=O)CSc2nnc(-c3cnccn3)n2-c2ccc(C)cc2)cc1`, for which the inhibition is -7.18%.

In the case of `CCOc1ccc(S(=O)(=O)NCCC(=O)NCC(C)(C)N2CCOCC2)cc1`, the inhibition is 4.91%. The value for `Cc1ccccc1NC(=O)CSc1ccc2nnc(-c3ccccn3)n2n1` was 5.22%; that for `O=C(c1ccc2c(c1)N(Cc1ccc(F)cc1)C(=O)CS2)N1CCOCC1` was -7.7%.

On to `CN1CCN(C(=O)c2cnn(-c3ccccc3)c2NC(=O)c2ccc([N+](=O)[O-])cc2)CC1`, for which the inhibition was -2.86%. In the case of `Cc1cc(Cl)c(S(=O)(=O)Nc2ccc3c(c2)OCCO3)cc1OCC(N)=O`, the inhibition was -2.74%.

These data come from PubChem BioAssay AID720543 (The Scripps Research Institute Molecular Screening Center, 2013).
